# Glyco luc inh: N-linked glycosylation inhibition | D54 ERlucT glycosylation luciferase reporter, 24 h; percent of 100 nM tunicamycin response | reporter increase, % at 12.5 µM | hit rate 0.23% among 360,000;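 active = mean luciferase reporter signal, scaled so untreated is 0 and the glycosylation-blocking control 100, at or above a set limit in every replicate; inconclusive = mean reaches the limit but not every replicate does; inactive = mean below the limit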;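 also: luciferase carries N-glycosylation sites so blocking glycosylation raises the light; 0% = median of neutral control wells and 100% = median of 100 nM tunicamycin wells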
# FN deposition inh: fibronectin deposition inhibition | inhibition, % at 12.6 µM | hit rate 0.086% among 350,000 | AH1F fibroblasts, Alexa488-fibronectin deposition fluorescence, overnight;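 active = mean inhibition across replicates of 30% or more, regardless of how many single replicates reach that level; inconclusive = mean under 30% yet at least half of replicates reach 30%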;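 also: positive control wells lacked labelled fibronectin entirely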
#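 Material: AH1F fibroblast monolayer depositing Alexa488-labelled fibronectin into matrix | Input: 10000 AH1F cells/well | Medium: DMEM plus 2% serum, read in PBS | Reagent: Alexa488-fibronectin, 24 nM final in well | Compound dosing: One dose per compound, pinned | Schedule: 1 h adhesion, overnight exposure | Measured by: Fluorescence at 485 nm excitation, 525 nm emission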
# RAD52 anneal inh: blocks human RAD52 DNA annealing. inhibition, % at 18.7 µM. P43351. recombinant RAD52 DNA annealing, FRET fluorescence. hit rate 0.46% among 360,000;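 active = every replicate showing at least 50% inhibition; inconclusive = mean inhibition at least 50% but not in every replicate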
# RAD54 branch: blocks human RAD54 Holliday junction branch migration; Q92698; FAM/BHQ fluorescence; inhibition, % at 10.4 µM; hit rate 0.14% among 360,000; AID 602329;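 active = mean normalized replicate activity at least 40 and at least half of replicates scoring 40 or more; inconclusive = only one of the two criteria met; inactive = mean below 40 and under half of replicates reaching 40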;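 also: 0% = median of neutral control wells and 100% = median of positive control wells; inhibitors cause a drop in the FAM fluorescence signal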
# Target sequence (Q92698 whole entry, looked up): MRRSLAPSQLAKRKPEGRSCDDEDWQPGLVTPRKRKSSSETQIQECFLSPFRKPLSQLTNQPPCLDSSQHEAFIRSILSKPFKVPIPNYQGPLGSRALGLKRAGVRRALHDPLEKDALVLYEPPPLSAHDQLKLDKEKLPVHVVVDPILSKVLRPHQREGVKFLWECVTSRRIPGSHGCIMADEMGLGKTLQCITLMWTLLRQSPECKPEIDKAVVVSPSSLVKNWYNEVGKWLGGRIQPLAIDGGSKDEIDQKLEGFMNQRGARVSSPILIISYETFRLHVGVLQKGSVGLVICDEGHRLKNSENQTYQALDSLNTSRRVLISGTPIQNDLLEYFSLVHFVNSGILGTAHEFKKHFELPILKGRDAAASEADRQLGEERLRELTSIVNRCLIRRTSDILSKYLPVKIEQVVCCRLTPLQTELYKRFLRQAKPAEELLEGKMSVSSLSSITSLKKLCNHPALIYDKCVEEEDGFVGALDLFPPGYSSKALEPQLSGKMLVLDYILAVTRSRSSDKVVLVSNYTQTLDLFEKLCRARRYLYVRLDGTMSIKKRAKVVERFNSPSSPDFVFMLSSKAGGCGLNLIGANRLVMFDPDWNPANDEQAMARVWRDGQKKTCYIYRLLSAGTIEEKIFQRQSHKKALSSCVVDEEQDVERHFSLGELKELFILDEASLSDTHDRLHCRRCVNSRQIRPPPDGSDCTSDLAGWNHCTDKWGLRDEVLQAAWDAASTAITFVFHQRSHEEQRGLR
# AF4-AF9 inh: inhibitors of human MLL-AF4/AF9 interaction. P42568. AlphaScreen, biotin-AF4 peptide binding to FLAG-AF9. inhibition, % at 10 µM. hit rate 0.47% among 350,000. AID 651704;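 active = every replicate reaching a set inhibition limit, whatever the replicate mean, cut at about 25% in these data; inconclusive = mean inhibition reaches that limit but some replicates miss it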;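 also: 0% = plate neutral control median and 100% = total signal loss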
# Active calls of the source: *; i = inactive; ? = inconclusive; / = not tested or not shown; ! = not active in a repeat. Compounds with a hit are over-represented: about 0.92% of the library has one in this group of screens.
SMILES,Glyco luc inh,FN deposition inh,RAD52 anneal inh,RAD54 branch,AF4-AF9 inh
Cc1ccccc1S(=O)(=O)N1C[C@@H](O)COC[C@H]2O[C@H](CC(=O)NCCc3ccccc3)CC[C@@H]21,/,-6,72*,-23,14
C[C@H]1CN([C@@H](C)CO)C(=O)Cc2cc(NC(=O)CCC(F)(F)F)ccc2O[C@H]1CN(C)S(=O)(=O)c1ccc(Cl)cc1,32*,5,19,-10,2
Cc1ccc(CNC(=O)CN2CCN(Cc3ccc(C)cc3)C2=O)cc1,0,/,/,-6,/
C=CCNc1nc(-c2cccs2)c(CC(=O)O)s1,1,-3,-18,-24,0
NC(N)=N/N=C/c1ccc(OCc2ccccc2)c(OCc2ccccc2)c1,-20,2,10,-3,20
COc1ccc(CN(C)C[C@@H]2Oc3ccc(NC(=O)Nc4ccc(OC)cc4)cc3C(=O)N([C@@H](C)CO)C[C@H]2C)cc1,/,/,16,62*,5
C[C@@H]1CN([C@@H](C)CO)C(=O)Cc2cc(NS(=O)(=O)c3cccs3)ccc2O[C@@H]1CN(C)C(=O)NC1CCCCC1,/,0,7,-1,-1
CC(CCc1ccccc1)NC(=O)c1ccc(NC(=O)c2ccccc2)cc1 (centres undefined),26*,8,-6,0,-1
Cc1ccc(CN2CCN(CC(=O)N3CCC(C(N)=O)CC3)C2=O)cc1,1,1,3,-24,41*
CC1(C)CCN2CCC(C)(C)c3c(O)ccc1c32,3,-10,i,-274,26*
Cc1ccc(-c2ccc(C3[C@H]4CNC[C@@H]3N4C(=O)Nc3ccccc3Cl)cc2)cc1 (some centres undefined),/,1,53*!,/,8
CCOC(=O)c1c(CS(=O)(=O)c2ccccc2)n(C)c2cc(Br)c(O)cc12,0,2,11,-8,0
O=C(N[C@@H]1CC[C@@H](CCn2cc(C3CC3)nn2)O[C@H]1CO)c1cccnc1,/,-4,-16,2,0
COc1ccc2nc(N(CCN(C)C)C(=O)/C=C/c3cccs3)sc2c1,4,2,18,/,19
C/C=C/c1cnc2c(c1)C(=O)N([C@@H](C)CO)C[C@H](C)[C@H](CN(C)C(=O)Nc1ccc(C(F)(F)F)cc1)O2,/,/,10,-1,1
CC(C)C#Cc1ccc2c(c1)O[C@H](CN(C)S(C)(=O)=O)[C@@H](C)CN([C@H](C)CO)S2(=O)=O,/,-6,11,-7,1
CNC(=O)C[C@H]1CC[C@H]2[C@@H](COc3ccc(NC(=O)Nc4cccc(Cl)c4)cc3C(=O)N2C)O1,/,-1,-2,5,-2
Cc1ccc(-n2nc(C)c(NC(=O)CCl)c2C)cc1,55*,7,/,-4,/
CN(C)C(=O)C[C@@H]1CC[C@@H]2[C@H](COC[C@H](O)CN2Cc2nccs2)O1,/,-8,-15,2,-7
C[C@@H]1CN([C@@H](C)CO)C(=O)c2cc(NC(=O)CCN3CCOCC3)ccc2O[C@H]1CN(C)C(=O)Nc1ccc(F)cc1,/,-5,2,4,0
COc1ccc(O)c(C(=O)c2cc(C#N)c(=O)n(-c3ccc(Cl)cc3)c2)c1,3,-2,-33,/,29*
O=C(NO)c1ccc(OC(F)F)cc1,36*,-2,2,/,-4
COc1ccc(S(=O)(=O)N2CCCCN3[C@H](C2)[C@H](c2ccc(C4=CCCCC4)cc2)[C@@H]3CO)cc1,/,/,-5,-7,-5
C/C(=N\NC(=O)c1cc(-c2ccc(Cl)s2)[nH]n1)c1ccncc1,0,10,-14,-2,43*
COc1ccc(S(=O)(=O)N2CCCCN3[C@@H](CO)[C@@H](c4ccc(C5=CCCCC5)cc4)[C@@H]3C2)cc1,/,/,50*,-12,3
SMILES,Glyco luc inh,FN deposition inh,RAD52 anneal inh,RAD54 branch,AF4-AF9 inh
CCCN1C[C@H](C)[C@H](OC)CN(C)C(=O)c2cc(NC(=O)c3ccno3)ccc2OC[C@@H]1C,/,-28,1,-8,0
CCN1CCN(Cc2ccc(NC(=O)c3ccc(C)c(/C=C/c4cnc(Nc5cc(N6CCNCC6)nc(C)n5)cn4)c3)cc2C(F)(F)F)CC1,-20,/,/,105*,/
CC(=O)OCC(=O)C1CCC2C3CC=C4CC(O)CCC4(C)C3CCC12C (centres undefined),-4,-1,-4,0,-2
CC(CCC(C)C(C)(C)C)[C@@H]1CC[C@H]2C3C[C@H](OS(O)(=S)=S)[C@H]4C[C@H](OS(O)(=S)=S)[C@@H](OS(O)(=S)=S)C[C@]4(C)[C@H]3CC[C@]12C (some centres undefined) (tested in a mixture with another compound),5,/,/,110*,/
COc1ccc(C2=Nn3c(nnc3-c3ccc(OC)cc3)SC2)cc1,29*,-7,/,5,/
COc1ccc2c3c([nH]c2c1)[C@H](CO)N(S(C)(=O)=O)CC31CCN(Cc2cccc(F)c2)CC1,/,/,/,/,36*
C[C@H](CO)N1C[C@H](C)[C@@H](CN(C)C(=O)Nc2cccc3ccccc23)OCc2cnnn2CCCC1=O,/,20,3,6,0
CC(=O)/C=C/c1ccccc1Oc1c(F)c(F)nc(F)c1F,60*,4,-11,3,0
C[C@H]1CCCCO[C@H](CN(C)Cc2ccccc2)[C@@H](C)CN([C@@H](C)CO)C(=O)c2cc(NC(=O)Nc3ccc(F)cc3)ccc2O1,/,/,49,3,15
Cn1cnc(S(=O)(=O)N2C[C@@H](O)COC[C@H]3O[C@@H](CC(=O)NCc4cc(F)cc(F)c4)CC[C@@H]32)c1,/,4,7,0,-3
C[C@H]1CN([C@@H](C)CO)C(=O)CCCn2cc(nn2)CO[C@@H]1CN(C)C(=O)Nc1ccc(N2CCCCC2)cc1,5,-5,-15,-6,38*!
CCCNC(=O)N1[C@H](CO)[C@@H](c2ccccc2)[C@@H]1C#N,/,-1,-6,11,1
CN(C)CCNS(=O)(=O)c1ccc(N2CCN(c3ccc(F)cc3)CC2)c([N+](=O)[O-])c1,-4,7,12,/,28*
COCC(=O)N1[C@H](C#N)[C@@H](c2ccc(C#Cc3ccccc3F)cc2)[C@H]1CO,/,14,-30,-2,-1
COc1ccc2c(C)nc(Nc3nc(-c4ccccc4)cc(=O)[nH]3)nc2c1,94*,15,-16,-1,1
Cc1ccc(CS(=O)Cc2ccc(C(=O)NC3CCCC(C)C3C)o2)cc1 (centres undefined),-2,30*,-17,-10,0
C[C@H](CO)N1C[C@H](C)[C@H](CN(C)C(=O)NC2CCCC2)Oc2ncc(/C=C/c3ccccc3)cc2C1=O,/,-15,-3,2,2
Cc1ccc(C(=O)CSc2nn3c(=O)c(C(C)(C)C)nnc3s2)cc1,?,/,/,5,/
O=C(NC1CCCC1)N1CC2(C1)[C@H](c1ccccc1)[C@H](CO)N2S(=O)(=O)Cc1ccccc1,/,2,-15,/,-1

# Source: PubChem
